From PubChem
TAAR1 ag: human TAAR1 agonism | 0.99% of 360,000 active | CHO RD-HGA16 TAAR1, Fluo-8 calcium fluorescence; vehicle wells 0%, saturating PEA agonist 100% | activation, % at 3 µM | Q96RJ0 | AID 624467;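 active means activation above the mean activation of all test compounds in the run plus 3 SD, cut at about 38% in these data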
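test system = CHO RD-HGA16 cells carrying human TAAR1 plus Gα16 | schedule = 17-24 h seeding, 75 min 37 °C dye, 30 min RT | compound dosing = 3 µM single concentration | control set = DMSO and PEA EC100 | replicates = n 1 | signal = Fluo-8 fluorescence, 5 s baseline then 140 s kinetic read | measure = percent activation vs PEA EC100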
OX1R antag-1: antagonists of human orexin 1 receptor (OX1R). inhibition, % at 6.6 µM. 1.8% of 330,000 active. OX1R-expressing cells, FRET antagonist read-out. AID 485270; in the data active means inhibition mostly above about 38%, no sharp cut-off; inactive means mostly below about 40%;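 further: 0% = agonist challenge alone and 100% = reference antagonist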
Target sequence (O43613 whole entry, looked up): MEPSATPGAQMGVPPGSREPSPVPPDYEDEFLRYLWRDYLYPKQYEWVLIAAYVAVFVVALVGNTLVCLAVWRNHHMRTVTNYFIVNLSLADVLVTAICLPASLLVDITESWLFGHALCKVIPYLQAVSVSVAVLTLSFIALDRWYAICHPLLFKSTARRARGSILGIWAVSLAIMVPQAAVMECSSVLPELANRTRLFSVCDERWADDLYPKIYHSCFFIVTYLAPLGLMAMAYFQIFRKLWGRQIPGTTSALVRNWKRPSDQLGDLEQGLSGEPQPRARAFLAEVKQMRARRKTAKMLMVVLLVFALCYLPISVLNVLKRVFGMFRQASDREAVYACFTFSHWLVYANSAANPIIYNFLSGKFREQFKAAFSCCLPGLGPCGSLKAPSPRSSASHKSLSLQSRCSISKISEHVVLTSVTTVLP
TAAR1 antag: antagonists of human TAAR1; 1.5% of 360,000 active; Q96RJ0; inhibition, % at 3 µM; AID 624466; CHO RD-HGA16 TAAR1, Fluo-8 calcium fluorescence, antagonist;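 active means inhibition above a per-plate cutoff, the mean inhibition of test compounds on that plate plus 3 SD, cut at about 49% in these data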;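 further: 0% = DMSO plus EC80 beta-PEA response and 100% = DMSO alone without agonist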
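Assay system: CHO-derived RD-HGA16 cells stably expressing human TAAR1 plus Gα16. Timing: 140 s kinetic read after compound, 140 s after agonist. Technique: kinetic Fluo-8 calcium fluorescence measurement. Measure: % inhibition of agonist calcium response.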
GPR7 antagonist: blocks human GPR7 receptor signaling | P48145 | GPR7-expressing cells, fluorescence antagonist assay | inhibition, % at 4.4 µM | 1.1% of 290,000 active | AID 1861; in the data active means inhibition above about 16%, passing the limit was not always enough;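 further: cells stimulated with the agonist NPW; 0% = agonist with vehicle and 100% = vehicle without agonist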
Target sequence (P48145 whole entry, looked up): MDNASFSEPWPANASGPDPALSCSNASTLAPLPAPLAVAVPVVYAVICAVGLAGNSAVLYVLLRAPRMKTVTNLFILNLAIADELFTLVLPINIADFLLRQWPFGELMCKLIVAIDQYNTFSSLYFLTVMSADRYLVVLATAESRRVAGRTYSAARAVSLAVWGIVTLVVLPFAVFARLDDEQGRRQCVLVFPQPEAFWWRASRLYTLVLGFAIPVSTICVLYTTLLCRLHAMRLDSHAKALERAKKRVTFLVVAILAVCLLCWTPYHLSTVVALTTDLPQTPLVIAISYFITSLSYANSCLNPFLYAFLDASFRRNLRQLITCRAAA
OX1R antag-2: human HCRTR1 antagonism; 0.43% of 330,000 active; CHO/OX1R cells, Fluo-8 calcium fluorescence, orexin A; inhibition, % at 5 µM; O43613;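 active means inhibition above its plate's threshold, mean inhibition of all tested compounds on the plate plus 3 SD, cut at about 37% in these data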;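 further: 0% = orexin A challenge wells and 100% = SB-334867-A antagonist wells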
CHO parental Ca: counter-screen for OX1R antagonists: effect in parental CHO cells | 0.63% of 330,000 active | inhibition, % at 5.6 µM | parental CHO-K1, ATP-induced calcium, Fluo-8 fluorescence;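 active means inhibition above that plate's mean sample inhibition plus 3 SD, cut at about 26% in these data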;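 further: 0% = ATP-challenged DMSO wells and 100% = DMSO wells without ATP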
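Test system: untransfected parental CHO cell line. Compound: one dose, 5.6 µM nominal. Detection: intracellular calcium via Fluo-8 no-wash fluorescent dye. Measure: % inhibition. Benchmarks: ATP-challenged DMSO wells low, unchallenged DMSO wells high.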
GPR7 antag conf: confirmation of human GPR7 antagonists | shares compounds with GPR7 antagonist | GPR7-expressing cells, calcium fluorescence antagonist mode | inhibition, % at 4.4 µM | 52% of 2,400 active | AID 1952; in the data active means inhibition above about 24%;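 further: stimulated with the GPR7 agonist NPW; 0% = agonist plus vehicle and 100% = vehicle alone without agonist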
MCHR1 antagonist: antagonizes human MCHR1, a GPR7 antagonist counter-screen; shares compounds with GPR7 antagonist; MCHR1-expressing cells, fluorescence antagonist assay; inhibition, % at 4.4 µM; 62% of 2,400 active; in the data active means inhibition above about 22%;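 further: 0% = vehicle with agonist and 100% = vehicle without agonist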
Active calls of the source: *; nt = no result given. This is a sample that favours compounds with a hit; in the whole collection about 4.6% have one here.

SMILES	TAAR1 ag	OX1R antag-1	TAAR1 antag	GPR7 antagonist	OX1R antag-2	CHO parental Ca	GPR7 antag conf	MCHR1 antagonist
CN(C)c1cccc(C(=O)NCc2ccc3c(c2)OCO3)c1	-0.6	6.4	4.5	36.2*	-11.4	-20.6	1.8	15.8
CCS(=O)(=O)c1ncc(Cl)c(C(=O)Nc2ccc(S(=O)(=O)N3CCCC(C)C3)cc2)n1 (configuration not stated)	3.5	30.7	31.6	59.4*	41.4*	46.8*	86.0*	97.2*
COc1ccc(NC(=O)Nc2ccc(F)c(Cl)c2)cc1	12.1	20.4	29.1	6.4	10.1	8.1	nt	nt
Cc1nn(-c2ccccc2)c(C)c1NC(=O)COC(=O)[C@@H](NC(=O)c1ccccc1)C(C)C	0.6	16.4	0.2	nt	-23.3	-20.3	nt	nt
Cc1ccc(S(=O)(=O)N2CCC(=O)N([C@H](COCc3cccc(C)c3)C(C)C)CC2)cc1	-1.5	nt	17.4	nt	nt	nt	nt	nt
C[C@H](CO)N1C[C@H](C)[C@H](CN(C)S(=O)(=O)c2ccc(F)cc2)Oc2ncc(Br)cc2C1=O	-0.7	nt	6.8	nt	nt	nt	nt	nt
FC(F)(F)c1cccc(NC(=S)N2CCN(c3ccccn3)CC2)c1	35.6	1.7	17.4	-3.5	-10.8	-18.5	nt	nt
Nc1[nH]c(C(=O)c2ccccc2)c(-c2ccccc2C(F)(F)F)c1C(=O)c1c[nH]c2ccccc12	3.1	nt	-22.3	nt	nt	nt	nt	nt
COC(=O)Nc1nnc(/C=C/c2ccc(OC)cc2)s1	5.9	21.1	5.0	24.3*	-8.1	-6.1	20.2	11.4
c1ccc(-c2nc(-c3cccs3)[nH]c2-c2ccccc2)cc1	3.7	13.2	1.9	-9.6	-7.2	-20.3	nt	nt
CN1CCN(C2Cc3ccccc3Sc3ccc(Cl)cc32)CC1 (configuration not stated)	27.3	4.2	11.7	nt	-25.7	-11.4	nt	nt
Cc1cc2nc(-c3ccc(Cl)cc3)c(CC3CCCCC3)n2c(C)c1Br	-0.5	nt	-6.5	nt	nt	nt	nt	nt
CCOC(=O)C1(CC2CCCCO2)CCN(C2CCSCC2)CC1 (configuration not stated)	8.1	5.5	-1.1	25.1*	-25.1	-11.3	37.2*	22.7*
CSc1ccc(CN2CCC(C)(Oc3cccc(C#N)c3)C2)cc1 (configuration not stated)	-1.2	nt	7.0	nt	nt	nt	nt	nt
COc1ccc(Cl)cc1N(CC(=O)NC1CC2CCC1C2)S(=O)(=O)c1ccccc1 (configuration not stated)	-0.4	26.2	-5.7	33.3*	-20.3	-15.9	36.9*	62.3*
CCCCOc1ccc(C(=O)NC2CCCCN(CCC)C2=O)cc1 (configuration not stated)	-1.6	nt	-4.8	nt	nt	nt	nt	nt
COc1cc(NS(=O)(=O)c2cc3[nH]c(=O)c(=O)[nH]c3cc2C)cc(OC)c1OC	2.2	11.9	-3.8	43.3*	19.8	-3.4	4.4	4.8
CCOc1ccc(S(=O)(=O)Nc2cc(OC)ccc2OC)cc1	6.4	5.9	-14.4	22.9*	-10.7	7.8	18.0	33.9*
COc1cc2c(cc1NC(=O)CN1C(=O)NC3(CCc4ccccc43)C1=O)oc1ccccc12 (configuration not stated)	8.0	27.8	50.5*	33.0*	6.5	19.4	58.8*	56.8*
COC(=O)N1C[C@H](OCc2ccc3c(c2)OCO3)[C@H]2C[C@@H]1c1ccccc1O2	-2.1	nt	-38.9	nt	nt	nt	nt	nt
Cc1cc(Cl)ccc1OCC(O)CNCCc1ccc(S(N)(=O)=O)cc1 (configuration not stated)	3.2	1.2	8.0	67.5*	-14.3	-5.4	65.6*	72.8*
CC(CCc1ccccc1)NC(=O)COC(=O)c1ccc(S(C)(=O)=O)c([N+](=O)[O-])c1 (configuration not stated)	6.0	69.4*	19.6	52.1*	5.7	18.3	92.1*	48.0*
CCOC(=O)c1c(NC(=O)c2cccnc2)sc(C(C)=O)c1C	2.7	12.7	6.4	23.0*	-12.2	-11.8	-1.2	-4.0
CCC1(C)CC(C#N)(C#N)C(=O)NC1=O (configuration not stated)	0.2	nt	-9.0	nt	nt	nt	nt	nt
CCc1ccccc1NC(=O)COc1ccc(C(=S)N2CCCC2)cc1	4.5	45.8*	9.0	23.5*	-1.3	-15.3	-8.8	1.7
SMILES	TAAR1 ag	OX1R antag-1	TAAR1 antag	GPR7 antagonist	OX1R antag-2	CHO parental Ca	GPR7 antag conf	MCHR1 antagonist
O=C(Nc1cccc(O)c1)c1cnn2cccnc12	4.3	10.7	-3.4	-5.5	-13.8	-13.8	nt	nt
COc1cccc(CN2CCN(Cc3cccc(Oc4ccccc4)c3)CC2)c1OC	15.3	9.0	-16.0	-7.2	-40.0	-24.4	nt	nt
CC1CCN(C(=O)c2[nH]cnc2C(=O)N(C)CCO)CC1	3.6	nt	-7.3	nt	nt	nt	nt	nt
COc1ccc(Cl)cc1-c1cc(C(=O)NCc2ccc(C(F)(F)F)cc2)[nH]n1	2.4	nt	23.2	nt	nt	nt	nt	nt
COc1ccc(CC(=O)Nc2ccc(S(=O)(=O)N(C)C3CCN(C)CC3)cc2)cc1	7.8	9.0	6.0	nt	-8.0	-5.0	nt	nt
O=C(c1cnccn1)N(Cc1cccs1)C1(C(=O)NC2CCCCC2)CCCCC1	0.1	37.8	-24.4	41.4*	-23.4	-19.6	30.3*	30.0*
N#Cc1c2c(nc(N)c1-c1ccccc1)CCCCC2	0.2	6.2	-1.1	-10.1	-17.0	-13.9	nt	nt
Cn1cc(C(=O)c2cccc(Cl)c2)cc1/C=N\O	2.9	24.2	-5.2	22.0*	-26.9	-17.1	-3.2	-6.2
N/C(Cc1ccc(Cl)cc1Cl)=N\OC(=O)c1ccc(Br)o1	3.0	6.5	16.3	0.1	-25.5	-2.0	nt	nt
O=C(Cc1n[nH]c(=O)c2ccccc12)OCC(=O)c1ccc2c(c1)OCCO2	6.0	24.5	2.2	28.1*	-18.8	-19.3	-9.3	15.0
Cc1ccc(NC(=O)C2CCN(S(=O)(=O)c3ccc(N4CCCC4=O)cc3)CC2)cc1Cl	5.8	11.0	39.0	38.5*	31.5	64.4*	52.4*	61.3*
Cc1ccc2c(c1)nnn2C1CCN(S(=O)(=O)c2ccc(C(=O)O)cc2)CC1	-1.1	4.7	-2.1	-12.3	-3.8	-3.9	nt	nt
Cc1ccc(C2N(c3ccccc3)C(=S)N3CCCN23)cc1 (configuration not stated)	5.8	39.4	6.8	24.4*	-17.6	-8.4	14.3	5.7
COC(=O)C1=C(C)N(Cc2ccccc2C(F)(F)F)C(=NCc2ccccc2C(F)(F)F)NC1c1ccc(F)cc1 (configuration not stated)	-0.9	nt	-23.6	nt	nt	nt	nt	nt
CSc1ccccc1OCc1cc(C(=O)N2CCC(Oc3cccnc3)CC2)no1	2.8	26.2	21.0	28.2*	2.6	2.5	14.1	47.5*
CC1(C(=O)NS(=O)(=O)c2ccccc2)CCN1C(=O)CC(c1ccccc1)c1ccccc1 (configuration not stated)	2.2	nt	-19.9	nt	nt	nt	nt	nt
CN(Cc1ccc(Cl)cc1Cl)C(=O)Cc1ccc(S(=O)(=O)N2CCOCC2)s1	5.2	nt	9.8	nt	nt	nt	nt	nt
COC(=O)c1cc(NC(=O)c2c(-c3c(Cl)cccc3Cl)noc2C)ccc1N1CCOCC1	4.0	5.4	-4.3	24.2*	-16.4	-12.4	0.8	7.1
